Screening data from PubChem BioAssay.
SKKanGAS inh: S. pyogenes SKKanGAS growth inhibitors in kanamycin, primary screen, streptokinase expression inhibitor project, SKKanGAS strain, BacTiter-Glo luminescence | 6 h | inhibition, % at 7.5 µM | 300,000 tested, 1.3% active;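 active = mean replicate score, as percent of positive control median, at least 50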;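 note: strain carries kanamycin resistance gene driven by streptokinase promoter and grows in 40 µg/ml kanamycin; loss of luminescence reflects streptokinase promoter inhibition or plain growth inhibition; 0% = median of DMSO wells and 100% = positive control at its reference dose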
L major viab: Leishmania major promastigote growth inhibition, primary screen; Leishmania major promastigotes, resazurin fluorescence viability; inhibition, % at 10 µM; 200,000 tested, 9% active; AID 1063, 2008; in the data active = inhibition above about 50%;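 note: promastigotes grown with compound for 44 hours at 28 °C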
Mdm2-MdmX inh: inhibitors of human Mdm2-MdmX association, primary screen, cell-based, luminescence, split luciferase, SaOS-2, uHTS. Protein Mdm4 (Homo sapiens) + E3 ubiquitin-protein ligase Mdm2 (Homo sapiens), …. SaOS-2 split-luciferase Mdm2/MdmX complementation. inhibition, % at 8 µM. 330,000 tested, 3% active. AID 485346, 2010;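 active = inhibition of at least 50% at 8 µM in the primary screen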
Beta cell apopt: inhibitors of cytokine-induced beta cell apoptosis, primary screen, luminescence | INS-1E cytokine-induced death, ATP luminescence, 48 h; percent of positive-control rescue, neutral wells zero | protection from apoptosis, % (test concentration not listed) | AID 435005, 2010 | 300,000 tested, 0.8% active;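 active = Every replicate reaches about 75%, or at least half do and their mean reaches it too, limit read from the data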;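 note: 0% = cytokine-treated negative control wells and 100% = positive control rescue; higher means more ATP so stronger rescue from cytokine killing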
CSC inhib: cancer stem cell viability inhibitors, primary screen, luminescence; cancer stem cell-like cells viability; inhibition, % at 7.5 µM; 300,000 tested, 1.1% active; AID 2717, 2010; in the data active = inhibition above about 75%; tested in HMLE shEcad cells
T cruzi repl: inhibitors of intracellular T. cruzi growth, primary screen, luminescence, NIH3T3 host cells; T. cruzi beta-gal in NIH3T3, 90 h; inhibition, % (test concentration not listed); 300,000 tested, 1.4% active; AID 1885, 2009;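 active = mean inhibition across valid replicates above about 55%, limit read from the data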;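 note: signal also drops with host cell toxicity which is not excluded here; 0% = plate median of DMSO wells and 100% = zero luminescence signal; higher percent means less beta-gal luminescence so fewer parasites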
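compound dosing = single 50 nL compound addition per well in DMSO | material = NIH/3T3 host cells with β-galactosidase reporter T. cruzi | input = 5,000 host fibroblasts per well | timing = ≥90 h infection period, 3 h prior cell attachment | read-out basis = percent inhibition of parasite-derived β-gal signal | detection = GalScreen β-gal luminescence, detergent lysis, 60 min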
Active calls of the source: *. Hits are enriched below; roughly 9.4% of the tested compounds scored in any of these assays.

Screening Cc1nn(CC(=O)NC(=O)NC2CCCCC2C)c(=O)c(C#N)c1C (stereo unspecified) returned SKKanGAS inh -3, Mdm2-MdmX inh 3, Beta cell apopt -7, CSC inhib -6 and T cruzi repl -8.
Screening O[C@@H]1COC(Nc2ccc(N=Nc3ccccc3)cc2)C[C@@H]1O (stereo partly specified) returned SKKanGAS inh 3, Mdm2-MdmX inh -73, Beta cell apopt -7, CSC inhib 51 and T cruzi repl 1.
`Cc1cc(C)nc(N2CCN(c3ccc(F)cc3)CC2)n1` gave SKKanGAS inh -1, Mdm2-MdmX inh 7 and T cruzi repl -6.
COc1ccc(OCC#CCNC(C)(C)C)cc1 was read as SKKanGAS inh -2, L major viab 92*, Mdm2-MdmX inh -8, Beta cell apopt -3, CSC inhib 2 and T cruzi repl 13.
COc1ccc2[nH]c(=O)c(C(c3nnnn3C3CCCC3)N(C)C3CCCCC3)cc2c1 (stereo unspecified) was read as SKKanGAS inh -10, L major viab 53*, Mdm2-MdmX inh 19, CSC inhib -1 and T cruzi repl -9.
CC(=O)Cn1ncc(Br)c(Br)c1=O was read as SKKanGAS inh -20, L major viab 71* and T cruzi repl 56*.
Screening COC(=O)c1ccc(-c2ccc(/C=N/NC(=O)Cc3nnc(N)s3)o2)cc1 returned SKKanGAS inh -3, Mdm2-MdmX inh -8, Beta cell apopt 4, CSC inhib -8 and T cruzi repl -16.
O=C(OCn1nnc2ccccc2c1=O)c1cc(-c2ccccc2)nc2ccccc12 was read as SKKanGAS inh -5, L major viab -1, Mdm2-MdmX inh 5, Beta cell apopt -4, CSC inhib 2 and T cruzi repl 0.
Cc1noc(C)c1S(=O)(=O)N1CCCC(C(=O)c2cccc(OC(C)C)c2)C1 (stereo unspecified) was read as SKKanGAS inh 2, L major viab 56*, Mdm2-MdmX inh 13, Beta cell apopt 2, CSC inhib 9 and T cruzi repl 16.
For O=C(CS(=O)(=O)Cc1ccccc1)Nc1ccc(S(=O)(=O)N2CCCCCC2)cc1 the results were SKKanGAS inh -4, L major viab 52*, Mdm2-MdmX inh 6, Beta cell apopt 1, CSC inhib 8 and T cruzi repl 13.
COc1ccc2[nH]cc(S(=O)(=O)c3ccc(C(C)C)cc3)c(=O)c2c1 was read as SKKanGAS inh -13, L major viab -7, Mdm2-MdmX inh 6, Beta cell apopt 0, CSC inhib -7 and T cruzi repl 34.
`COc1ccc(C2(C)NC(=O)N(CC3CCCCC3)C2=O)cc1` (stereo unspecified) gave SKKanGAS inh -9, Mdm2-MdmX inh -8, Beta cell apopt -20, CSC inhib -5 and T cruzi repl 5.
For CC(=O)OCC1=C(C(=O)O)N2C(=O)C(NC(=O)c3ccc(F)cc3)C2SC1 (stereo unspecified) the results were SKKanGAS inh 90*, L major viab -9, Mdm2-MdmX inh -14, Beta cell apopt -4, CSC inhib -8 and T cruzi repl -11.
`CC(=O)Nc1ccc(OCC(O)Cn2ccnc2)cc1` (stereo unspecified) gave SKKanGAS inh -6, L major viab -5, Mdm2-MdmX inh 2, Beta cell apopt 3, CSC inhib 1 and T cruzi repl -24.
